Experimental data collected from several papers.
Protocols differ between the studies behind these lines.
Observed: cell growth or viability

SMILES | cell line | assay | conditions | measurement | result
CN(C)c1ccc(C(=O)NCCCCCCC(=O)NO)cc1 | OCI-Ly1 | ATP luminescence | 0.5 µM, 5 days | viability | 62.3%
CC[C@H](C)[C@@H]([C@@H](CC(=O)N1CCC[C@H]1[C@H](OC)[C@@H](C)C(=O)N[C@H](C)[C@@H](O)c1ccccc1)OC)N(C)C(=O)[C@@H](NC(=O)[C@H](C(C)C)N(C)C(=O)OCc1ccc(NC(=O)[C@H](CCCNC(N)=O)NC(=O)[C@@H](NC(=O)CCOCCOCCOCCOCCC(=O)N[C@@H]2CSSC[C@H](C(=O)O)NC(=O)CNC(=O)[C@@H](CCCNC(=N)N)NC(=O)CNC(=O)[C@@H](C(C)C)NC(=O)CNC(=O)[C@@H](C)NC(=O)[C@@H](CCCNC(=N)N)NC2=O)C(C)C)cc1)C(C)C | 4T1 | resazurin | 24 h | IC50 | 500 nM
Cc1ccc(NC(=O)c2ccc(CN3CCN(C)CC3)cc2)cc1Nc1nccc(-c2cccnc2)n1 | K562 | MTT | 0.2 µM | viability | 41.6%
N.N.[Cl][Pt][Cl] | K562 | ATP luminescence | 10 µM, 72 h | inhibition | 97%
Cc1ncsc1-c1ccc([C@H](C)NC(=O)[C@@H]2C[C@@H](O)CN2C(=O)[C@@H](c2cc(N3CCC(CN4CCC(OC5CC(Oc6cc(N7C8CCC7CN(c7cc(-c9ccccc9O)nnc7N)C8)ccn6)C5)CC4)CC3)no2)C(C)C)cc1 (some centres unmarked) | VCaP | ATP luminescence | 7 days | IC50 | 4.3 nM
CC[C@H](C)[C@@H]([C@@H](CC(=O)N1CCC[C@H]1[C@H](OC)[C@@H](C)C(=O)N[C@H](C)[C@@H](O)c1ccccc1)OC)N(C)C(=O)[C@@H](NC(=O)[C@@H](NC)C(C)C)C(C)C | 4T1 | CCK-8 |  | IC50 | 0.294 nM
CC(=O)N[C@H]1[C@@H](O[C@@H]2O[C@H](C[C@@H](O)[C@H]3O[C@@H](n4ccc(=O)[nH]c4=O)[C@H](O)[C@@H]3O)[C@H](O)[C@H](O)[C@H]2NC(=O)/C=C/CCCCCCCCCC(C)C)O[C@H](CO)[C@@H](O)[C@@H]1O | MCF-10A | WST-1 |  | IC50 | 250 nM
N.N.[Cl][Pt][Cl] | MCF-10A | MTT | 48 h, dark | IC50 | 34600 nM
